{
  "source": "ChEMBL document CHEMBL4706499",
  "about": "“PTG-0861: A novel HDAC6-selective inhibitor as a therapeutic strategy in acute myeloid leukaemia” (Eur J Med Chem, 2020)",
  "key": {"MV4-11 [1]": {"system": "MV4-11", "assay": "Induction of apoptosis in human MV4-11 cells assessed as viable cells at 1 microM measured after 18 hrs by Annexin V/Propidium iodide stain based Flow cytometry assay (reference value: 53.27%)", "type": "functional", "conditions": "read-out: Activity"}, "Histone deacetylase 9": {"target": "Histone deacetylase 9 (Homo sapiens, UniProt Q9UKV0)", "sequence (Q9UKV0 whole entry)": "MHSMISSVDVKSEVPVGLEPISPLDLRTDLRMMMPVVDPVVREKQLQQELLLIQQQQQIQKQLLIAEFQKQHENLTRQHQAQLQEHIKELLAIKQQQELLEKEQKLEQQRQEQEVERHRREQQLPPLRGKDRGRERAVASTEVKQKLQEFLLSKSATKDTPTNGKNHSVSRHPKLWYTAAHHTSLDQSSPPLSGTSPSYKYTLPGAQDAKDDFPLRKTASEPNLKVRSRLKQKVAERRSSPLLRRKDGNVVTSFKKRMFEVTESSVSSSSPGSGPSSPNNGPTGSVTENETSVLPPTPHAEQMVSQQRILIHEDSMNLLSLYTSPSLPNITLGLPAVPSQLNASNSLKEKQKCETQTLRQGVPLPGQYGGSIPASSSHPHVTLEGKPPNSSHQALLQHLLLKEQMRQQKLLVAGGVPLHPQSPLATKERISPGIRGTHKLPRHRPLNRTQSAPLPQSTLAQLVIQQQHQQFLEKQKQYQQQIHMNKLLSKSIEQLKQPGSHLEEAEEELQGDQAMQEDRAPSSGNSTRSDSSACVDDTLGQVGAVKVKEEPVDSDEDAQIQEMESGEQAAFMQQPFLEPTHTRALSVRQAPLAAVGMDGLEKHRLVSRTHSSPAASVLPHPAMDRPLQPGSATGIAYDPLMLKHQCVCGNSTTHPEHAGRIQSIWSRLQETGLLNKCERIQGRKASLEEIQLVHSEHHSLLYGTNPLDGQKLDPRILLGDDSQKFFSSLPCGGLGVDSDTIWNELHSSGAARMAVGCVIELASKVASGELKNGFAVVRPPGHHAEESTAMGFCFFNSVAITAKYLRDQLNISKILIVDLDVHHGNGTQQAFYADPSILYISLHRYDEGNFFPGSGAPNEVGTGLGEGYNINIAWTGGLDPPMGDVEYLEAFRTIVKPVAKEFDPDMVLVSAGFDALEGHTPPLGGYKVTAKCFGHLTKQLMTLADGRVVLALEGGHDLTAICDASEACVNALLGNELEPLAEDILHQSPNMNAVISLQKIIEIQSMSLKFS", "assay": "Inhibition of recombinant full length human HDAC9 expressed in SF9 baculovirus using FAM- labelled acetylated peptide as substrate measured by Electrophoretic mobility shift assay"}, "Histone deacetylase 6": {"target": "T1, Histone deacetylase 6 (Danio rerio, UniProt F8W4B7)", "T1 sequence (F8W4B7 whole entry)": "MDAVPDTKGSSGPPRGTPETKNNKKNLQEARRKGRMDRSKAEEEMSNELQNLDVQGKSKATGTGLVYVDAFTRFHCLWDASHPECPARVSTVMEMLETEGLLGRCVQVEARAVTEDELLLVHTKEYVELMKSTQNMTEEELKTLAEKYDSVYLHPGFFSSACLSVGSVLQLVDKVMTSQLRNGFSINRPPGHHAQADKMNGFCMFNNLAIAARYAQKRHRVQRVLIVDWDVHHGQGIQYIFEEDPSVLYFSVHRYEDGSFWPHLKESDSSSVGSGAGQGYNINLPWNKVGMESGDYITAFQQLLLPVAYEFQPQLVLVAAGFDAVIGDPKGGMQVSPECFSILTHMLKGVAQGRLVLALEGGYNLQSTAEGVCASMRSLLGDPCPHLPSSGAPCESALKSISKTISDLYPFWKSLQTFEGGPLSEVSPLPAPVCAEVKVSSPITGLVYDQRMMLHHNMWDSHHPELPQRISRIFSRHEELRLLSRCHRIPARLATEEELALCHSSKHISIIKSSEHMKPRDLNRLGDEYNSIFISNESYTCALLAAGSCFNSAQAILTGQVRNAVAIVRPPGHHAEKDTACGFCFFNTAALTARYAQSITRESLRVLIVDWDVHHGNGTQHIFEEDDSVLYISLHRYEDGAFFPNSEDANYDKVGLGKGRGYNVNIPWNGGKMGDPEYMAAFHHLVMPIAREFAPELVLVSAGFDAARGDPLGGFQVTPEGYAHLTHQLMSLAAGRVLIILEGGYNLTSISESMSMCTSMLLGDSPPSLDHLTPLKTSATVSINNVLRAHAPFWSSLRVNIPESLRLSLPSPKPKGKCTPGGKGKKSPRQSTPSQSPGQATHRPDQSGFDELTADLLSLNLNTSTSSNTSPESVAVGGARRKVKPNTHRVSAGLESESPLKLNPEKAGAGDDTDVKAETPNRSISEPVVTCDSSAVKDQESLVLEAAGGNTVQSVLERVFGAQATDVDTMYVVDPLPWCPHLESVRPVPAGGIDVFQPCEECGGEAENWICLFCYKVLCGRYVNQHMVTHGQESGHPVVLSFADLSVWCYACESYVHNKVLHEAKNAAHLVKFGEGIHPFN", "assay": "Inhibition of N-terminal 6 His-SUMO tagged Zebrafish HDAC6 CD2 domain expressed in Escherichia coli BL21(DE3) RILP pretreated for 10 mins before FITC-M344 addition and measured after 10 mins by fluorescence polarization competition assay"}, "MV4-11 [2]": {"system": "MV4-11", "assay": "Induction of apoptosis in human MV4-11 cells assessed as early apoptotic cells at 2 microM measured after 18 hrs by Annexin V/Propidium iodide stain based Flow cytometry assay (reference value: 1.7%)", "type": "functional"}, "MV4-11 [3]": {"system": "MV4-11", "assay": "Induction of apoptosis in human MV4-11 cells assessed as viable cells at 2 microM measured after 18 hrs by Annexin V/Propidium iodide stain based Flow cytometry assay (reference value: 53.27%)", "type": "functional", "conditions": "read-out: Activity"}, "[4]": {"target": "T2, Protein deacetylase HDAC6 (Homo sapiens, UniProt Q9UBN7)", "T2 sequence (Q9UBN7 whole entry)": "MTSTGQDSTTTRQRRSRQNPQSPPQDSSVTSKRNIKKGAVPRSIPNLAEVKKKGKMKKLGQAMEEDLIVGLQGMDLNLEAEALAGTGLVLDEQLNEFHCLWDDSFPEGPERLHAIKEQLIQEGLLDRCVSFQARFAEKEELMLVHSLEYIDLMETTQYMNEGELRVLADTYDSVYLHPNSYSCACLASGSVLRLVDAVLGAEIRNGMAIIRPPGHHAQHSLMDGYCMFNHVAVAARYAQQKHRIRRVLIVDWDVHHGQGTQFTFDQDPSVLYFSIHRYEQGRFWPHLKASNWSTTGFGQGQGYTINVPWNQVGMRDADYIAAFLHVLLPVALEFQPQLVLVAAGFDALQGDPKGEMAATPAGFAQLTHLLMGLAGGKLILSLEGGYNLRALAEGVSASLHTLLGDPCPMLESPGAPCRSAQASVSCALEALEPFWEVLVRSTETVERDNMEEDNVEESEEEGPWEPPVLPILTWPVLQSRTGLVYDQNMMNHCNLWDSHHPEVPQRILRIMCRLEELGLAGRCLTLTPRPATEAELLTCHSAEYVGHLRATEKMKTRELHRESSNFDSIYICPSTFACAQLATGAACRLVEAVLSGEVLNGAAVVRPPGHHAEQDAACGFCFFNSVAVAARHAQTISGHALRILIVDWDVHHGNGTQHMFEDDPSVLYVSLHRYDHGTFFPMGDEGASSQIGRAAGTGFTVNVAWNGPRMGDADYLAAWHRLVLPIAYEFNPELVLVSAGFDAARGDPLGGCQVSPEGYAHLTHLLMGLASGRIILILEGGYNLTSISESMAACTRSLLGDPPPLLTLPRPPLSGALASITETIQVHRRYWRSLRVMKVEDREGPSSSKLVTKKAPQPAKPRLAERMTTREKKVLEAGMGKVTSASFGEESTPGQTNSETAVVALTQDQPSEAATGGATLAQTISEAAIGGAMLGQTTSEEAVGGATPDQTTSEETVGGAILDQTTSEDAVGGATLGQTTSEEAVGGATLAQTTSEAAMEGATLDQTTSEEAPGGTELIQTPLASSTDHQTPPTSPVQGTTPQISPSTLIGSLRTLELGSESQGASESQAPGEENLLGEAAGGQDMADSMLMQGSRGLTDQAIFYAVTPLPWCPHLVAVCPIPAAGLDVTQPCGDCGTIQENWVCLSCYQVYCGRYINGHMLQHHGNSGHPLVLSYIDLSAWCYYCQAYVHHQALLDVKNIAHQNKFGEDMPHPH", "assay": "Inhibition of HDAC6 in human HeLa cells assessed by deacetylation measured after 15 mins by ELISA", "type": "cell-based", "procedure,_shortened": "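ELISA activity assay using HeLa-derived active HDAC6 coated on plates. A range of inhibitor concentrations was incubated with the enzyme, and deacetylation activity was monitored over time, with a 0.25 h read. The IC50 was taken from the inhibition profile.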"}},
  "data": [
    {"smiles": "O=C(NO)c1ccc(CNC(=O)c2c(F)c(F)c(F)c(F)c2F)cc1", "values": [
      {"measurement": "viability at 1 µM", "setting": "MV4-11 [1]", "value": 35.6, "unit": "%"},
      {"measurement": "IC50", "setting": "Histone deacetylase 9", "value": "> 1000", "unit": "nM"},
      {"measurement": "IC50", "setting": "Histone deacetylase 6", "value": 74, "unit": "nM"},
      {"measurement": "Activity", "setting": "MV4-11 [2]", "value": 7.73, "unit": "%"},
      {"measurement": "viability at 2 µM", "setting": "MV4-11 [3]", "value": 20.2, "unit": "%"},
      {"measurement": "IC50", "setting": "[4]", "value": 590, "unit": "nM"}
    ]}
  ]
}
